ChEMBL document CHEMBL3124914, “Cytotoxic clerodane diterpenes from Zuelania guidonia” (J Nat Prod, 2014)

How the values were obtained:
[1] = Cytotoxicity against human MIAPaCa2 cells assessed as cell viability after 24 hrs by MTT assay; format: functional, cell-based; conditions: MIA PaCa-2, 24 h
Outline: (§1)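 Cells kept at 37 °C, 5% CO2 in RPMI 1640 with 10% heat-inactivated FBS, […] streptomycin, and 100 U/mL penicillin. Seeding per well: 1.2 × 10^4 for MIA-PaCa-2, 4 × 10^4 for CCRF-CEM and CEM-ADR5000, and 2 × 10^5 for PBMCs from healthy donors. Compounds were given in DMSO (0.1% DMSO solvent control) at various concentrations for 24 h. Read-out was MTT, and IC50 was taken by nonlinear regression.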

CCRF-CEM = experiment: Cytotoxicity against human CCRF-CEM cells assessed as cell viability after 24 hrs by MTT assay; format: functional, cell-based; outline: as §1
PBMC = experiment: Cytotoxicity against human PBMC assessed as cell viability after 24 hrs by MTT assay; format: cell-based; outline: as §1
[2] = Cytotoxicity against human CEM/ADR5000 cells assessed as cell viability after 24 hrs by MTT assay; format: functional, cell-based; conditions: ADR5000, 24 h; outline: as §1

Structure (SMILES)	IC50 [1] [µM]	IC50 (CCRF-CEM) [µM]	IC50 (PBMC) [µM]	IC50 [2] [µM]
C=CC(=C)CC[C@]1(C)[C@H](C)CC[C@@]23C(=CC(=O)C[C@@H]12)[C@@H](OC(C)=O)O[C@H]3OC(C)=O (relative stereo)	> 10	9.5	> 10	> 10
CCCCCCCCCC(=O)O[C@H]1C=C2[C@@H](OC(C)=O)O[C@@H](OC(C)=O)[C@]23[C@@H](OC2OC[C@@H](O)[C@H](O)[C@H]2O)C[C@@H](C)[C@@](C)(C[C@H](O)C2=CCOOC2)[C@@H]3C1 (relative stereo)	> 10	8	> 10	> 10
CC(=O)O[C@H]1O[C@@H](OC(C)=O)[C@]23C1=C[C@H](O)C[C@H]2[C@](C)(CCC1=CCOOC1)[C@H](C)C[C@@H]3OC(=O)/C=C/c1ccccc1 (relative stereo)	6.9	1.9	> 10	7.5
C=CC(=C)CC[C@]1(C)[C@H](C)C[C@H](O)[C@@]23C(=C[C@@H](OC(=O)/C=C/c4ccccc4)C[C@@H]12)[C@@H](OC(C)=O)O[C@H]3OC(C)=O (relative stereo)	4.6	1.6	> 10	4.6
C=CC(=C)CC[C@]1(C)[C@H](C)C[C@H](OC(=O)CC(O)CCCCCCCCC)[C@@]23C(=C[C@H](O)C[C@@H]12)[C@@H](OC(C)=O)O[C@H]3OC(C)=O (relative stereo)	7.4	2.5	> 10	5.7
CC[C@@]1(O)C(=O)OCc2c1cc1n(c2=O)Cc2cc3ccccc3nc2-1 [CAMPTOTHECIN]	> 10	0.08	> 10	0.3
CCCCCCCCCC(=O)O[C@H]1C=C2[C@@H](OC(C)=O)O[C@@H](OC(C)=O)[C@]23[C@@H](OC2OC[C@@H](O)[C@H](O)[C@H]2O)C[C@@H](C)[C@@](C)(C[C@@H](O)C2=CCOOC2)[C@@H]3C1 (relative stereo)	> 10	8.4	> 10	> 10
C=CC(=C)[C@H](O)C[C@]1(C)[C@H](C)C[C@H](OC(=O)CC(O)CCCCCCCCC)[C@@]23C(=C[C@H](O)C[C@@H]12)[C@@H](OC(C)=O)O[C@H]3OC(C)=O (relative stereo)	> 10	5.5	> 10	> 10
COc1cccc2c1C(=O)c1c(O)c3c(c(O)c1C2=O)C[C@@](O)(C(=O)CO)C[C@@H]3O[C@H]1C[C@H](N)[C@H](O)[C@H](C)O1 [DOXORUBICIN]	4.8	0.5	> 10	> 10
C=CC(=C)[C@@H](O)C[C@]1(C)[C@H](C)C[C@H](OC2OC[C@@H](O)[C@H](O)[C@H]2O)[C@@]23C(=C[C@H](OC(=O)CCCCCCCCC)C[C@@H]12)[C@@H](OC(C)=O)O[C@H]3OC(C)=O (relative stereo)	> 10	9.1	> 10	> 10
C=CC(=C)CC[C@]1(C)[C@H](C)C[C@H](OC(=O)/C=C/c2ccccc2)[C@@]23C(=C[C@H](O)C[C@@H]12)[C@@H](OC(C)=O)O[C@H]3OC(C)=O (relative stereo)	> 10	5.3	> 10	8.6
